Publication PMC4838375 (Nucleic Acids Research, 2016)

How the values were obtained:
PHDVC5HCHNSD1 [1] = experiment: NMR titration; assay type: binding, murine; settings: for average CSP value <CSP>: 15N HSQC of PHDVC5HCHNSD1 (0.2 mM), up to 12 molar excess of peptide, 295 K, pH 6.3; for interaction strength: fast exchange regime; for interaction strength / affinity: up to 12 molar excess; for affinity: no saturation
Method in brief: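 15N-labelled PHDvC5HCH domain was expressed in E. coli BL21(DE3) in 15NH4Cl minimal medium with 1 mM IPTG at 28°C overnight. Protein at 0.2–0.3 mM, quantified by UV (ε 12490 M⁻¹cm⁻¹), was in 20 mM sodium phosphate pH 6.3, 0.15 M NaCl, 2 mM DTT, 50 μM ZnCl₂. Peptide (>98% pure, 15 mM stock, dry-weight quantified) was added stepwise; 2D 15N-HSQC was acquired per point. CSP = [(ΔδHN² + ΔδN²/25)/2]^½.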

PHDVC5HCHNSD1 [2] = settings: biotinylated peptides, 21 aminoacids long; cited from earlier work

NCCCC[C@H](N)C(=O)O [Lysine]
amide chemical shifts induced (PHDVC5HCHNSD1 [1]; NMR titration, up to 300 mM of Lysine): induced amide chemical shifts in the same region

H3K4me3_1–21: Synthetic histone H3 peptide, K4me3
average CSP value <CSP> (PHDVC5HCHNSD1 [1]): ~0.02 ppm
interaction strength (PHDVC5HCHNSD1 [1]; NMR titration): extremely weak interactions
affinity (PHDVC5HCHNSD1 [1]; NMR titration): affinities in the high mM range
binding in vitro (PHDVC5HCHNSD1 [2]): binds

H3K9me3_1–21: Synthetic histone H3 peptide, K9me3
average CSP value <CSP> (PHDVC5HCHNSD1 [1]): ~0.02 ppm
interaction strength (PHDVC5HCHNSD1 [1]; NMR titration): extremely weak interactions
affinity (PHDVC5HCHNSD1 [1]; NMR titration): affinities in the high mM range
binding in vitro (PHDVC5HCHNSD1 [2]): binds

H3_1–21: Synthetic histone H3 peptide
average CSP value <CSP> (PHDVC5HCHNSD1 [1]): ~0.02 ppm
interaction strength (PHDVC5HCHNSD1 [1]; NMR titration): extremely weak interactions
affinity (PHDVC5HCHNSD1 [1]; NMR titration): affinities in the high mM range
